The record followed here is ChEMBL document CHEMBL5120805, “Autoxidation of a C2-Olefinated Dihydroartemisinic Acid Analogue to Form an Aromatic Ring: Application to Serrulatene Biosynthesis” (2022).

Format in all cases: functional
The test system of one test is Staphylococcus aureus. Briefly: Antimicrobial activity against Staphylococcus aureus JE2 ssessed as reduction in bacterial growth and measured for 24 hrs by resazurin dye based broth microdilution method. Put shortly:
(§1)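 Overnight cultures diluted to ~1 × 10^5 CFU/mL and exposed to compounds (DMSO stocks at 10 mg/mL) over 0.048–100 μg/mL final. Incubated standing in lysogeny broth at 37 °C for 24 h. Resazurin then added, 1 h further incubation, and MIC read from colour change.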

A further test relates to Pseudomonas aeruginosa. In words: Antimicrobial activity against Pseudomonas aeruginosa PA14 assessed as reduction in bacterial growth and measured for 24 hrs by resazurin dye based broth microdilution method. The method, boiled down:
as §1

In another test the test system is Cryptococcus neoformans. Briefly: Antimicrobial activity against Cryptococcus neoformans H99 assessed as reduction in […] growth and measured for 48 hrs by resazurin dye based broth microdilution method. Put shortly: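 Cells from overnight growth diluted to ~1 × 10^5 CFU/mL in sabouraud dextrose broth. Compounds from 10 mg/mL DMSO stocks tested at 0.048–100 μg/mL. Plates incubated standing at 37 °C for 48 h, then resazurin added for a further 24 h. MIC taken from colour change.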

Values after ≈ are worked out from the molar mass of the structure shown.

Consider `Cc1ccc2c(c1)[C@H]([C@@H](C)CO)CC[C@H]2C`, for which the MIC was greater than 100 µg/mL against Staphylococcus aureus, greater than 100 µg/mL with Pseudomonas aeruginosa and no less than 100 µg/mL in the test with Cryptococcus neoformans.

For the molecule GENTAMICIN, the MIC in the test with Staphylococcus aureus is 6.25 µg/mL; in the test on Pseudomonas aeruginosa, 0.39 µg/mL; with Cryptococcus neoformans, 6.25 µg/mL.

Take `COC=C[C@H](C)[C@@H]1CC[C@@H](C)[C@@H]2CCC(C)=C[C@@H]21` (mixture of isomers): the minimal inhibitory concentration (MIC) in the test with Staphylococcus aureus was 12.5 µg/mL; in the test with Pseudomonas aeruginosa it was greater than 100 µg/mL; in the test on Cryptococcus neoformans, 50 µg/mL.

With `CC1=C[C@H]2[C@@H](CC1)[C@H](C)CC[C@H]2[C@@H](C)C=O`, the results for the MIC with Staphylococcus aureus, with Pseudomonas aeruginosa and in the test with Cryptococcus neoformans were greater than 100 µg/mL, greater than 100 µg/mL and 12.5 µg/mL (≈ 56.7 µM), respectively.

`CC1=C[C@H]2[C@@H](CC1)[C@H](C)CC[C@H]2[C@@H](C)CCCO`: the minimal inhibitory concentration (MIC) is 12.5 µg/mL (≈ 49.9 µM) in the test with Staphylococcus aureus, greater than 100 µg/mL in the test with Pseudomonas aeruginosa and greater than 100 µg/mL with Cryptococcus neoformans.

Turning to `CC1=C[C@H]2[C@@H](C=C1)[C@H](C)CC[C@H]2[C@@H](C)CCCO`, the minimum inhibitory concentration (MIC) in the test with Staphylococcus aureus is 50 µg/mL (≈ 201 µM); with Pseudomonas aeruginosa, greater than 100 µg/mL; with Cryptococcus neoformans, greater than 100 µg/mL.

In the case of `COC=CC[C@H](C)[C@@H]1CC[C@@H](C)[C@@H]2CCC(C)=C[C@@H]21` (mixture of isomers), the MIC with Staphylococcus aureus, with Pseudomonas aeruginosa and with Cryptococcus neoformans was greater than 100 µg/mL throughout.

Turning to `CC1=C[C@H]2[C@@H](C=C1)[C@H](C)CC[C@H]2[C@@H](C)C(=O)O`, the minimal inhibitory concentration (MIC) in the test with Staphylococcus aureus was greater than 100 µg/mL; in the test with Pseudomonas aeruginosa, greater than 100 µg/mL; in the test with Cryptococcus neoformans, 100 µg/mL (≈ 427 µM).

Regarding `CC1=C[C@H]2[C@@H](C=C1)[C@H](C)CC[C@H]2[C@@H](C)C=O`, the minimal inhibitory concentration (MIC) in the test on Staphylococcus aureus, with Pseudomonas aeruginosa and with Cryptococcus neoformans was greater than 100 µg/mL throughout.

`O=C(O)c1cn(C2CC2)c2cc(N3CCNCC3)c(F)cc2c1=O` [CIPROFLOXACIN]: the values for the minimal inhibitory concentration (MIC) in the test on Staphylococcus aureus and with Pseudomonas aeruginosa were 12.5 µg/mL (≈ 37.7 µM) and less than 0.04 µg/mL, respectively.

With `C#COC(=O)[C@H](C)[C@@H]1CC[C@@H](C)[C@@H]2CCC(C)=C[C@@H]21`, the MIC with Staphylococcus aureus, in the test with Pseudomonas aeruginosa and in the test with Cryptococcus neoformans was greater than 100 µg/mL throughout.

Regarding `Cc1ccc2c(c1)[C@H]([C@@H](C)C(=O)O)CC[C@H]2C`, the MIC against Staphylococcus aureus is greater than 100 µg/mL; in the test with Pseudomonas aeruginosa, greater than 100 µg/mL; with Cryptococcus neoformans, 100 µg/mL (≈ 430 µM).

`CO[C@@H]1[C@@H](OC(N)=O)[C@@H](O)[C@H](Oc2ccc3c(O)c(NC(=O)c4ccc(O)c(CC=C(C)C)c4)c(=O)oc3c2C)OC1(C)C` [NOVOBIOCIN] came in with a minimum inhibitory concentration (MIC) with Staphylococcus aureus of less than 0.19 µg/mL.

`CC(=O)OCCC[C@H](C)[C@@H]1CC[C@@H](C)[C@@H]2C[C@@H](O)C(C)=C[C@@H]21`: the MIC against Staphylococcus aureus is greater than 100 µg/mL; in the test on Pseudomonas aeruginosa, greater than 100 µg/mL; with Cryptococcus neoformans it was 25 µg/mL (≈ 81 µM).

`CC(C)=CC=C[C@H](C)[C@@H]1CC[C@@H](C)c2ccc(C)cc21`: the minimum inhibitory concentration (MIC) in the test on Staphylococcus aureus, in the test with Pseudomonas aeruginosa and in the test on Cryptococcus neoformans was greater than 100 µg/mL in each case.

On to `C[C@@H]1CC[C@H]2[C@@H](C)C(=O)O[C@@H]3O[C@@]4(C)CC[C@@H]1[C@]32OO4` [ARTEMISININ], for which the values for the minimal inhibitory concentration (MIC) against Staphylococcus aureus, in the test on Pseudomonas aeruginosa and with Cryptococcus neoformans were greater than 100 µg/mL, greater than 100 µg/mL and 100 µg/mL (≈ 354 µM), respectively.

In the case of `CC(=O)OCCC[C@H](C)[C@@H]1CC[C@@H](C)[C@@H]2CCC(C)=C[C@@H]21`, the minimum inhibitory concentration (MIC) in the test on Staphylococcus aureus was greater than 100 µg/mL; with Pseudomonas aeruginosa it was greater than 100 µg/mL; in the test with Cryptococcus neoformans, 12.5 µg/mL (≈ 42.7 µM).

Consider `CC1=CC2=C([C@@H](C)C(=O)O)CC[C@@H](C)[C@@H]2CC1`, for which the MIC in the test with Staphylococcus aureus, in the test with Pseudomonas aeruginosa and in the test with Cryptococcus neoformans was greater than 100 µg/mL each time.

On to `CC1=C[C@H]2[C@@H](CC1)[C@H](C)CC[C@H]2[C@@H](C)C(=O)O`, for which the MIC in the test with Staphylococcus aureus is 100 µg/mL (≈ 423 µM); in the test on Pseudomonas aeruginosa it was greater than 100 µg/mL; with Cryptococcus neoformans, 25 µg/mL (≈ 106 µM).

As for `CC(C)=CCC[C@H](C)[C@@H]1CC[C@@H](C)c2ccc(C)cc21`, the MIC in the test on Staphylococcus aureus, with Pseudomonas aeruginosa and in the test with Cryptococcus neoformans was greater than 100 µg/mL each time.

As for `CC1=C[C@H]2[C@@H](CC1)[C@H](C)CC[C@H]2[C@@H](C)CCC=O`, the minimum inhibitory concentration (MIC) against Staphylococcus aureus, with Pseudomonas aeruginosa and with Cryptococcus neoformans was greater than 100 µg/mL throughout.

Turning to `Cc1ccc2c(c1)C([C@@H](C)CO)=CC[C@H]2C`, the results for the MIC with Staphylococcus aureus, with Pseudomonas aeruginosa and in the test on Cryptococcus neoformans were 100 µg/mL (≈ 462 µM), greater than 100 µg/mL and 50 µg/mL (≈ 231 µM), respectively.

In the case of `C[C@@H]1[C@H](O)[C@@H](C)/C=C/C=C/C=C/C=C/C=C/C=C/C=C/[C@H](O[C@@H]2O[C@H](C)[C@@H](O)[C@H](N)[C@@H]2O)C[C@@H]2O[C@](O)(C[C@@H](O)C[C@@H](O)[C@H](O)CC[C@@H](O)C[C@@H](O)CC(=O)O[C@H]1C)C[C@H](O)[C@H]2C(=O)O` [AMPHOTERICIN B], the minimum inhibitory concentration (MIC) with Cryptococcus neoformans was less than 0.048 µg/mL.

In the case of `CC1=C[C@H]2[C@@H](C=C1)[C@H](C)CC[C@H]2[C@@H](C)CO`, the values for the MIC in the test with Staphylococcus aureus, with Pseudomonas aeruginosa and in the test with Cryptococcus neoformans were 50 µg/mL (≈ 227 µM), greater than 100 µg/mL and 25 µg/mL (≈ 113 µM), respectively.

For `CC1=C[C@H]2[C@@H](CC1)[C@@H]([C@H](C)C(=O)OCc1cn(CCOCCOCCOCNS(=O)(=O)c3ccc(C4=c5cc6c7c(c5Oc5c4cc4c8c5CCCN8CCC4)CCC[N+]=7CCC6)c(S(=O)(=O)[O-])c3)nn1)CC[C@@H]2C`, the MIC against Staphylococcus aureus, in the test with Pseudomonas aeruginosa and in the test on Cryptococcus neoformans was greater than 50 µg/mL in each case.

`Cc1ccc2c(c1)[C@H]([C@@H](C)C=O)CC[C@H]2C`: the MIC is greater than 100 µg/mL against Staphylococcus aureus, greater than 100 µg/mL in the test on Pseudomonas aeruginosa and 100 µg/mL (≈ 462 µM) in the test with Cryptococcus neoformans.

In the case of `CC1C[C@@H]2OO[C@H]1[C@@H]1[C@H]([C@@H](C)C(=O)O)CC[C@@H](C)[C@@H]12` (stereo partly specified), the minimum inhibitory concentration (MIC) against Staphylococcus aureus, with Pseudomonas aeruginosa and in the test with Cryptococcus neoformans was greater than 100 µg/mL throughout.
